S1P3 agonist = human S1P3 receptor agonists, primary screen, cell-based, primary and confirmation, NFAT-BLA reporter; Sphingosine 1-phosphate receptor 3 (Homo sapiens), Q99500; S1P3 NFAT-BLA reporter cells, agonism, FRET ratio; relative to 1 µM S1P, basal subtracted; activation, % at 4.5 µM; hit rate 0.1% among 60,000; AID 373, 2006;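 active = activation above the screen-wide mean plus 3 SD, cut at about 4.5% in these data, passing the limit was not always enough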
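Benchmarks: high control 1 µM S1P / System: stable CHO line with human S1P3, Gα16, NFAT-BLA reporter / Dosing: single compound concentration, 4.5 µM final / Timing: 4 h compound at 37 °C, 2 h substrate at RT / Measured by: FRET β-lactamase substrate fluorescence, excitation 405 nm, 460/535 nm emission ratio, background-subtracted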
RORa activator = activators of orphan receptor RORA, primary screen, cell-based, luminescence; Nuclear receptor ROR-alpha (Homo sapiens), P35398; CHO-K1 Gal4-RORA LBD luciferase reporter; percent increase over mock-subtracted basal signal; activation, % at 10 µM; hit rate 1.5% among 65,000; AID 560, 2006;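 active = activation above the mean of all tested compounds plus 3 SD, cut at about 49% in these data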
Target sequence (P35398 whole entry, looked up, the tested form may be a part): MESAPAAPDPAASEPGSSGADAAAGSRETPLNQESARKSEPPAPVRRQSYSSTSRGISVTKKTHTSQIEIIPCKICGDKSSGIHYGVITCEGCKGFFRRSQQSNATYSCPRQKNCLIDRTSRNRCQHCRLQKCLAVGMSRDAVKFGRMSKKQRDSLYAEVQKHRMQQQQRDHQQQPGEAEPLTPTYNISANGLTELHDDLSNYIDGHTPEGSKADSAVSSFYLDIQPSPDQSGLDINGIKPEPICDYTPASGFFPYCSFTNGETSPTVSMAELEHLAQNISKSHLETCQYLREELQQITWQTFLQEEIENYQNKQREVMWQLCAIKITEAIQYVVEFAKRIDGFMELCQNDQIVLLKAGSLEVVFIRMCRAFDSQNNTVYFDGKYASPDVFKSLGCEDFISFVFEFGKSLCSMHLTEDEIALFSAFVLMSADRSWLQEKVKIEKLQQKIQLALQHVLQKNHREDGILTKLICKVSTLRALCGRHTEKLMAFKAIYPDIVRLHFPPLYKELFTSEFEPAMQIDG
M1 antagonist = antagonists of rat M1 muscarinic receptor; Muscarinic acetylcholine receptor M1 (Rattus norvegicus), P08482; CHO-M1 cells, Fluo-4 calcium, ACh EC80 antagonist mode; hits give low values; B-score at 10 µM; hit rate 3.4% among 64,000;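 active = calcium fluorescence response, raw or row-and-column corrected B-score, differing from the plate sample mean either way at a set confidence level, mostly lower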
M1 agonist = M1 muscarinic receptor agonists, primary screen, CHO-M1 cells, Fluo-4 calcium, agonist mode. Muscarinic acetylcholine receptor M1. B-score at 10 µM. Fluo-4 calcium fluorescence; hits give high values. hit rate 3% among 64,000;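 active = fluorescence rise, raw or as B-score row- and column-corrected plate score, outside the 99.7% band of its plate's samples, either direction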
S1P1 ag pot = S1P1 agonists and agonism potentiators, primary screen, cell-based, primary and confirmation screens, CRE-bla reporter | Sphingosine 1-phosphate receptor 1 (Homo sapiens), P21453 | S1P1 CRE-bla cells, forskolin, beta-lactamase FRET, potentiator mode; S1P1 agonist co-added at EC20, 2 nM; 100% = saturating reference agonist, 0% = basal | activation, % at 9.5 µM | hit rate 0.57% among 56,000 | AID 449, 2006;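 active = activation above a cutoff set at the mean activation of all tested compounds plus 3 SD, cut at about 54% in these data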;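 also: forskolin at 4 µM as EC80 and the EC20 agonist is SEW2871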
SF1 activator = activators of human SF-1, primary screen, cell-based, CHO-K1, Gal4-SF-1 LBD, luciferase luminescence | hit rate 1.9% among 65,000 | activation, % at 10 µM | AID 522, 2006 | CHO-K1 Gal4-SF-1 LBD luciferase reporter; % increase over DMSO SF-1-specific signal | Steroidogenic factor 1 (Homo sapiens), Q13285;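 active = activation above the mean activation of all tested compounds plus 3 SD, cut at about 50% in these data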
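Assay system – CHO-K1 cells with Gal4–hSF-1 LBD chimera plus Gal4-driven luciferase · Quantity – 4,000 cells per well · Times – compound added 1 h post-seeding, 20 h exposure at 37 °C, 5% CO2 · Measured by – luciferase light emission · Benchmarks – DMSO and mock-transfected background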
M1 antag conf = rat M1 muscarinic receptor antagonists, confirmation, CHO cells, Fluo-4 calcium, duplicate; shares compounds with M1 antagonist; ACh EC80 antagonism; hits give low values; hit rate 43% among 1,700; calcium response (max-min fluorescence) at 10 µM;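 active = calcium response below the same-plate mean of wells given acetylcholine alone at its 80%-effect dose, minus 3 SD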
mGluR4 antag = human mGluR4 response to M1 antagonist hits, M1 allosteric modulator project, cell-based, antagonist mode, secondary assay 1; hit rate 0.9% among 1,700; fluorescence response (max-min) at 10 µM; shares compounds with M1 antagonist; CHO-mGluR4 calcium flux, Fluo-4 fluorescence, glutamate EC80; hits give low values;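 active = fluorescence response below the plate's average for near-maximal glutamate wells, less 3 SD of those wells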;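 also: raw unnormalized fluorescence span taken in the window right after glutamate addition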
A number is an active result; - = inactive; . = no result shown. A selection: hits, their analogues and other compounds. The true share with any hit is near 8.8%.

SMILES	S1P3 agonist	RORa activator	M1 antagonist	M1 agonist	S1P1 ag pot	SF1 activator	M1 antag conf	mGluR4 antag
CN1C=CC=C/C1=C1\SC(=S)N(C2CCCCC2)C1=O	.	.	-6.1	-	.	.	488	-
COc1cc(OC)c(-c2nc3cnccc3n2C)cc1OC	-	-	-	-	-	-	.	.
Cn1c(=O)c2c(nc(CN3CCC(C(N)=O)CC3)n2Cc2c(F)cccc2Cl)n(C)c1=O	-	-	-	-	-	-	.	.
Cc1ccc(-n2c(C)cc(C(=O)CSc3nnnn3C)c2C)cc1	-	-	-1.76	-	87.0	-	-	-
O=C1N[C@@H](Cc2cnc[nH]2)C(=O)N2CCC[C@@H]12	-	-	-	-	-	-	.	.
Cc1nc2ccccn2c1/C(O)=C1\C(=O)C(=O)N(CCCN(C)C)C1c1ccc(F)cc1 (stereo not given)	-	-	-	-	-	-	.	.
COc1ccc(-c2cc(O)cc(O)c2)cc1	-	-	-	-	.	-	.	.
COc1ccccc1Oc1coc2cc(O)ccc2c1=O	-	-	-	-	-	-	.	.
COc1ccccc1NC(=O)c1cc(Cl)ccc1NC(=O)c1ccco1	.	-	-	-	.	-	.	.
CCOCCOC(=O)c1[nH]c2c(c1C)C(=O)CC(c1ccc(N(C)C)cc1)C2 (stereo not given)	-	-	-	-	-	-	.	.
Cc1cc(C(=O)CSc2nnnn2C)c(C)n1CCc1ccc(F)cc1	-	-	-2.13	-	-	-	-	-
Cc1cc(C)n(-c2ccc(C(=O)OCC(=O)N(CC(C)C)C3CCS(=O)(=O)C3)cc2)n1 (stereo not given)	-	-	-2.5	-	-	-	-	-
C=CCn1c(N)cc(=O)nc1SCC(=O)N1CCN(c2ccc(F)cc2)CC1	-	-	-	-	-	-	.	.
CC(C)(O)C#CC#CCN1CCOCC1	-	-	-1.1	-	-	-	-	-
O=C(COn1nnc2ccccc21)NCC1CCCCC1	-	-	-3	-	-	-	-	-
CCC(C)N(CCNC(=O)CC1Oc2ccc(C)cc2NC1=O)C1CCCCC1 (stereo not given)	-	-	-8.78	-	-	-	20.7	-
CCOC(=O)Nc1ccc2c(c1)N(C(=O)OCCN(C)C)c1ccccc1CC2	-	-	-3.3	-	-	-	294	-
O=C(Nc1ccc2c(c1)OCO2)c1ccc(COc2ccc3c(c2)CCC3)o1	-	-	-1.92	-	-	60.7	-	-
O=C(OCCN1CCCC1)C1(c2ccccc2)CCCC1	-	-	-14.7	-	-	-	28.3	-
COc1ccccc1NC(=O)CSc1nnc(CNC(=O)COc2ccc(Cl)cc2)o1	-	-	-2.84	-	-	-	-	-
CCOC(=O)c1cccc(NC(=O)Cn2c(CC(=O)N3CCCC3)nc3ccccc32)c1	-	-	-	-	-	-	.	.
COCCN1C(=O)c2ccccc2C(C(=O)N2CCN(c3ccccn3)CC2)C1c1ccc(F)cc1 (stereo not given)	.	-	-	-	.	-	.	.
COCCCNC(CC(=O)Nc1ccc(N(C)C)cc1)C(=O)O (stereo not given)	-	-	-	-	-	-	.	.
COc1ccc(-c2cc(C(=O)N3CCN(C(c4ccccc4)c4ccccc4)CC3)no2)cc1OC	-	-	-	-	-	-	.	.
CC(C)C[C@H](NC(=O)OC(C)(C)C)c1nnc(SCC(=O)Nc2ccc(Br)cc2)o1	-	-	-3.1	-	-	-	-	-
